Test [1] in a line: reduced viability of SK-BR-3 breast cancer cells – cell-based, 24 h, human, pilot screen (AID 572;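 active = viability at or below 10% of carrier control in both of two separate runs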;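 note: compound exposure lasted between 18 and 24 h rather than exactly 24 h; 100% = carrier-treated control wells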). Conditions: SK-BR-3 viability, CellTiter-Glo luminescence, at 10 µM, stronger effect = lower value.
The nature of test [2]: HUVEC growth inhibition – cell-based, human, primary screen (AID 575;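 active = viability at or below 30% in both replicate assays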;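 note: 100% = median of untreated cell wells with 0.1% DMSO on each plate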). The settings on record: HUVEC proliferation, CellTiter-Glo luminescence, 72 h; at 10 µM; stronger effect = lower value. Summed up: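 Test system: HUVEC primary cells. Quantity: 1250 endothelial cells in each well. Dosing: single-point 10 µM, DMSO 0.1% final. Incubation: 72 h treatment at 37 °C. Measured by: CTG luminescence. Control set: DMSO cell controls and MePR drug controls. Plate: collagen-coated 384-well format.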
(In general: In ATP-based viability assays light output follows the ATP content of the culture.)

Test [3] is described as follows: H69AR cell proliferation blockers – human, duplicate replicates, primary screen (AID 580;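 active = viability at or under a set limit in both replicates, limit being median viability minus 3 SD, cut at about 48% in these data, passing the limit was not always enough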;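 note: 100% = mean luminescence of untreated wells and 0% = no signal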). Conditions: H69AR lung tumor cells viability, ATP luminescence, 72 h; at 10 µM; stronger effect = lower value.
Test [4] can be described thus: MRP1 drug-resistance reversers in H69AR cells – cell-based, doxorubicin co-treatment, pilot screen (AID 601). The settings on record: CellTiter-Glo, 72 h, at 10 µM; for differential viability (reversal): stronger effect = higher value.
Test [5] is described as follows: yeast transport mutant growth inhibition pilot in 384-well plates, post-Golgi transport modulator project (AID 636; in the data active = inhibition above about 31%). The settings on record: absorbance 615 nm, about 18 h, stronger effect = higher value.
A short description of test [6]: growth suppression of yeast trafficking mutant, preliminary HTS, modulators of trafficking downstream of Golgi apparatus project, 1536-format plate, OD 615 nm (AID 637; in the data active = inhibition above about 30%). The settings on record: yeast transport mutant growth, absorbance 615 nm, 18 h; stronger effect = higher value.
The mark [7] stands for this setting: H69AR cells + 2 uM doxorubicin, measured here: viability with 2 uM doxorubicin, stronger effect = lower value.
Setting [8] is: H69AR cells, compound alone cytotoxicity.

Active and inactive are the calls of the source.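 Rule for the calls, unless noted: active = viability loss from added drug above about 55%, and viability with drug at most 40%, in both replicates (limit read from the data, passing the limit was not always enough); inconclusive = both conditions met in only one replicate; inactive = neither replicate meets both conditions.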

As usually defined, the viability is a read-out of living cells in per cent, often relative to untreated cells. What is called inhibition is the relative decrease from the control value, in per cent. With `O=C(CCn1c(=O)oc2ccccc21)N1CCCCCC1`, the viability is 112% (inactive) in test [1]; 99% (inactive) in test [2]; 98.3% (inactive) in test [3]; 93.3% in test [4] (setting [7]); 98.3% in test [4] (setting [8]). The differential viability (reversal) in test [4] (H69AR cells + 2 uM doxorubicin) is 5.09% (inactive). Further, the inhibition in test [5] was 0.95% (inactive); in test [6] it was -1.64% (inactive).

Regarding `CN(C)c1nc(N(C)C)nc(N(C)C)n1`, the viability in test [1] is 95% (inactive); in test [2] it was 106% (inactive); in test [3], 96.8% (inactive); in test [4] (setting [7]), 99.6%; in test [4] (setting [8]), 96.8%. Also, the differential viability (reversal) in test [4] (H69AR cells + 2 uM doxorubicin) was -2.79% (inactive). The inhibition in test [5] is -1.69% (inactive); in test [6] it was -2.67% (inactive).

Regarding `O=C(Nc1cccnc1)c1cc2c(ccc3ccccc32)o1`, the viability was 96% (inactive) in test [1]; 97.3% (inactive) in test [2]; 84.9% (inactive) in test [3]; 84.5% in test [4] (setting [7]); 84.9% in test [4] (setting [8]). Besides, the differential viability (reversal) in test [4] (H69AR cells + 2 uM doxorubicin) was 0.36% (inactive). Besides, the inhibition in test [5] was -0.13% (inactive); in test [6] it was -3.45% (inactive).

Turning to `COc1ccccc1NC(=O)NC(N)=O`, the viability in test [1] was 102% (inactive); in test [2], 87.7% (inactive); in test [3], 96.4% (inactive); in test [4] (setting [7]), 94.5%; in test [4] (setting [8]), 96.4%. The differential viability (reversal) in test [4] (H69AR cells + 2 uM doxorubicin) was 1.88% (inactive). Moreover, the inhibition in test [5] is -5.89% (inactive); in test [6], 7.64% (inactive).

Take `COCC(=O)N(C)c1nnc(-c2ccccn2)s1`: the viability in test [1] is 83% (inactive); in test [2] it was 111% (inactive); in test [3], 105% (inactive); in test [4] (setting [7]), 91.3%; in test [4] (setting [8]), 105%. The differential viability (reversal) in test [4] (H69AR cells + 2 uM doxorubicin) is 13.6% (inactive). The inhibition was -2.57% (inactive) in test [5] and -1.09% (inactive) in test [6].

As to `O=C(Nc1ccccc1)N1CCC(c2ccccc2)C1` (stereo not drawn), the viability was 62% (inactive) in test [1]; 109% (inactive) in test [2]; 86.7% (inactive) in test [3]; 67.5% in test [4] (setting [7]); 86.7% in test [4] (setting [8]). In test [4] (H69AR cells + 2 uM doxorubicin), the differential viability (reversal) is 19.2% (inactive). In addition, the inhibition in test [5] is -2.6% (inactive); in test [6] it was 4.92% (inactive).

For the compound `CCC(=O)N(Cc1ccco1)c1nc(-c2cc(OC)ccc2OC)cs1`, the viability in test [1] is 105% (inactive); in test [2], 42.8% (inactive); in test [3], 69.3% (inactive); in test [4] (setting [7]), 70.2%; in test [4] (setting [8]), 69.3%. Also, the differential viability (reversal) in test [4] (H69AR cells + 2 uM doxorubicin) is -0.87% (inactive). In addition, the inhibition in test [5] is -2% (inactive); in test [6], -2.91% (inactive).

Consider `COc1cc2c(C#N)c(N3CCOCC3)nc(N)c2c(N)n1`, for which the viability in test [1] is 85% (inactive); in test [2] it was 90% (inactive); in test [3], 75.2% (inactive); in test [4] (setting [7]), 67%; in test [4] (setting [8]), 75.2%. In addition, the differential viability (reversal) in test [4] (H69AR cells + 2 uM doxorubicin) is 8.29% (inactive). Also, the inhibition in test [5] is -0.13% (inactive); in test [6], 0.82% (inactive).

As for `C1CNCCNCCNCCN1`, the viability in test [1] is 101% (inactive); in test [2] it was 113% (inactive); in test [3], 95.7% (inactive); in test [4] (setting [7]), 95.5%; in test [4] (setting [8]), 95.7%. Also, the differential viability (reversal) in test [4] (H69AR cells + 2 uM doxorubicin) was 0.16% (inactive). For the same compound, the values for the inhibition in test [5] and in test [6] were -0.26% (inactive) and 2.83% (inactive), respectively.

In the case of `O=C(CSc1nnc(-c2ccccn2)n1Cc1ccccc1)N1CCCC1`, the viability is 109% (inactive) in test [1]; 104% (inactive) in test [2]; 98.8% (inactive) in test [3]; 87.9% in test [4] (setting [7]); 98.8% in test [4] (setting [8]). Moreover, the differential viability (reversal) in test [4] (H69AR cells + 2 uM doxorubicin) was 10.9% (inactive). The inhibition was -8.67% (inactive) in test [5] and -6% (inactive) in test [6].

On to `Cc1ccc(OCC(O)Cn2c(NCCc3ccccc3)nc3c2c(=O)[nH]c(=O)n3C)cc1` (stereo not drawn), for which the viability in test [1] is 60% (inactive); in test [2] it was 88.8% (inactive); in test [3] it was 93.9% (inactive); in test [4] (setting [7]) it was 99%; in test [4] (setting [8]), 93.9%. The differential viability (reversal) in test [4] (H69AR cells + 2 uM doxorubicin) is -5.09% (inactive). The inhibition is -3.97% (inactive) in test [5] and -1.27% (inactive) in test [6].

The values above are taken from PubChem BioAssay.
